Format in all cases: functional
Assay [1] is filed under the species Rattus norvegicus. Nature of the assay: In vitro inhibition of lipopolysaccharide stimulated tumor necrosis factor-alpha production in rat whole blood. A digest of the protocol:
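Rat whole blood diluted to 50% in RPMI-1640 containing streptomycin and penicillin. Compound in DMSO, or DMSO vehicle, preincubated for 30 min at 37 °C in 5% CO2. Stimulated with 10 µg/mL LPS (E. coli B055:B5) and incubated 4 h under the same conditions. IC50 taken for inhibition of TNF-α production.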

Assay [2] deals with Rattus norvegicus. Put plainly: Compound was evaluated in vivo for the inhibition of LPS-stimulated serum TNF-alpha production in rat after oral administration at a dose 50 mg/kg. A digest of the protocol: (§1)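 Male SD rats, 6 weeks old, given compound orally as a suspension in 0.5% CMC. LPS (E. coli B055:B5, 0.1 mg/kg) injected iv 1 h after dosing. Animals killed and bled 90 min later. Serum TNF-α measured by ELISA. ED50 derived from TNF-α yield relative to LPS controls without compound.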

In assay [3] the test system is Rattus norvegicus. Put plainly: Compound was evaluated in vivo for the inhibition of LPS-stimulated serum TNF-alpha production in rat after oral administration of the compound. A digest of the protocol:
as §1

Assay [4] deals with Rattus norvegicus. Nature of the assay: Compound was evaluated in vivo for the inhibition of LPS-stimulated serum TNF-alpha production in rat after oral administration at a dose 100 mg/kg. The method in brief:
as §1

This note sets out measurements from ChEMBL document CHEMBL1135145, “Synthesis and bioactivities of novel 4,5,6,7-tetrahydrothieno[2,3-c]pyridines as inhibitors of tumor necrosis factor-alpha (TNF-alpha) production” (Bioorg Med Chem Lett, 2002).

In assay [1], `CC(C)C(=O)Nc1sc2c(c1C(=O)c1ccccc1Cl)CCN(C(=O)C1CC1)C2` showed an IC50 of 2.6 µM.

In assay [1], `CC(=O)N1CCc2c(sc(NC(=O)C(C)(C)C)c2Cc2ccccc2Cl)C1` gave an IC50 of 29 µM.

In assay [1], `CC(=O)N1CCc2c(sc(NC(=O)C(C)C)c2C(C)O)C1` (configuration not stated) came in with a 50% inhibitory concentration (IC50) of 38 µM.

In assay [1], `CC(=O)N1CCc2c(sc(NC(=O)C(C)(C)C)c2C(O)c2ccccc2Cl)C1` (configuration not stated) yielded an IC50 of 19 µM.

In assay [1], `O=C(c1ccccc1Cl)c1c(NC(=O)C2CC2)sc2c1CCN(C(=O)C1CC1)C2` came in with an IC50 of 0.9 µM.

In assay [2], `CCOC(=O)c1c(NC(=O)C(C)C)sc2c1CCN(C(C)=O)C2` displayed an inhibition in vivo at 50 mg/kg of 49.1%. For the same compound, in assay [1], the IC50 was determined as 22 µM.

On to `CC(=O)c1c(NC(=O)C(C)C)sc2c1CCN(C(C)=O)C2`, for which, in assay [2], 50 mg/kg produced 22.7% inhibition in vivo. The same compound returned an IC50 in assay [1] of 35 µM.

In turn, `CC(=O)N1CCc2c(sc(N)c2C(=O)c2ccccc2Cl)C1` came in with a 50% inhibitory concentration (IC50) in assay [1] of 72 µM.

`CC(=O)N1CCc2c(sc(NC(=O)c3ccncc3)c2C(=O)c2ccccc2Cl)C1` showed an IC50 in assay [1] of 21 µM.

Take `CC(=O)N1CCc2c(sc(NC(=O)c3cccnc3)c2C(=O)c2ccccc2)C1`: the midpoint of inhibition in assay [1], the IC50, lay at 14 µM.

As for `CC(C)C(=O)Nc1sc2c(c1C(=O)c1ccccc1Cl)CCNC2`, half-maximal inhibition in assay [1] (IC50) required 4 µM.

In assay [1], `COc1cccc(OC)c1C(=O)c1c(NC(C)=O)sc2c1CCN(C(C)=O)C2` registered an IC50 of 88 µM.

The compound `CCOC(=O)c1c(NC(=O)c2cccnc2)sc2c1CCN(C(C)=O)C2` yielded a concentration for half-maximal inhibition (IC50) in assay [1] of 22 µM.

Compound `CC(=O)N1CCc2c(sc(NC(=O)C3CCCCC3)c2C(=O)c2ccccc2Cl)C1` gave an IC50 in assay [1] of 39 µM.

Turning to `O=C(Nc1sc2c(c1C(=O)c1ccccc1Cl)CCN(Cc1ccccc1)C2)c1ccccc1`, the 50% inhibitory concentration (IC50) in assay [1] is greater than 100 µM.

In assay [1], `CC(=O)N1CCc2c(sc(NC(=O)c3ccc(F)cc3)c2C(=O)c2ccccc2Cl)C1` came in with an IC50 of 100 µM.

Regarding `Nc1sc2c(c1C(=O)c1ccccc1Cl)CCNC2`, the IC50 in assay [1] was greater than 100 µM.

The compound `CC(C)C(=O)Nc1sc2c(c1C(=O)c1ccccc1Cl)CCN(C)C2` registered an IC50 in assay [1] of 2 µM.

On to `CC(=O)N1CCc2c(sc(NC(=O)C(C)C)c2C(=O)c2ccccc2)C1`, for which at 50 mg/kg the inhibition in vivo in assay [2] was 35%. The concentration for half-maximal inhibition (IC50) in assay [1] was 3 µM.

`CC(=O)N1CCc2c(sc(N(CC3CCCCC3)CC3CCCCC3)c2C(=O)c2ccccc2Cl)C1` had an IC50 in assay [1] of 100 µM.

`CC(=O)N1CCc2c(sc(N(C)C(=O)C3CC3)c2C(=O)c2ccccc2Cl)C1`: in assay [1], 74 µM corresponded to half-maximal inhibition (IC50).

In assay [1], `CC(=O)N1CCc2c(sc(NC(=O)C3CC3)c2C(=O)c2cccc(Cl)c2)C1` had an IC50 of 20 µM.

`CN1CCc2c(sc(NC(=O)C3CC3)c2C(=O)c2ccccc2Cl)C1` returned an IC50 in assay [1] of 1.3 µM.

As to `CC(=O)N1CCc2c(C(=O)c3ccccc3Cl)csc2C1`, the IC50 in assay [1] was 38 µM.

Compound `CCN(CC)C(=O)Nc1sc2c(c1C(=O)c1ccccc1Cl)CCN(C(C)=O)C2` returned an IC50 in assay [1] of 0.51 µM.

Compound `CCN1CCc2c(sc(NC(=O)C(C)C)c2C(=O)c2ccccc2Cl)C1` gave an IC50 in assay [1] of 0.92 µM.

`CC(=O)N1CCc2c(sc(NC(=O)c3cccnc3)c2C(=O)c2cccc(Cl)c2)C1` yielded an IC50 in assay [1] of 36 µM.

On to `CC(C)C(=O)Nc1sc2c(c1C(=O)c1ccccc1Cl)CCN(Cc1ccccc1)C2`, for which, in assay [1], half-maximal inhibition (IC50) was put at 5 µM.

In turn, `CCN1CCc2c(sc(NC(=O)C(C)C)c2C(O)c2ccccc2Cl)C1` (configuration not stated) yielded an IC50 in assay [1] of 100 µM.

With `CC(=O)N1CCc2c(sc(NC(=O)C(C)C)c2C(=O)c2ccc(Cl)cc2)C1`, the IC50 in assay [1] is greater than 100 µM.

In turn, `CC(=O)N1CCc2c(sc(NC(=O)C(C)Br)c2C(=O)c2ccccc2Cl)C1` (configuration not stated) returned an IC50 in assay [1] of 6 µM.

In turn, `O=C(Nc1sc2c(c1C(=O)c1ccccc1Cl)CCN(Cc1ccccc1)C2)c1cccnc1` gave an IC50 in assay [1] of 7.1 µM.

Take `CCOC(=O)c1c(NC(=O)C2CC2)sc2c1CCN(C(C)=O)C2`: 50 mg/kg produced 64.2% inhibition in vivo in assay [2]. Further, 10 µM corresponded to half-maximal inhibition in assay [1] (IC50).

With `CCN1CCc2c(sc(NC(=O)C(C)C)c2C(=O)c2ccc3c(c2)OCO3)C1`, the IC50 in assay [1] turned out to be 78 µM.

Compound `CC(=O)N1CCc2c(sc(NC(=O)C(C)(C)C)c2C(=O)c2ccccc2Cl)C1` showed an IC50 in assay [1] of 3.4 µM.

On to `CC(=O)N1CCc2c(sc(NC(=O)C(C)C)c2C(=O)c2cccc(Cl)c2)C1`, for which the IC50 in assay [1] came to 7.6 µM.

As for `CC(C)CN(CC(C)C)c1sc2c(c1C(=O)c1ccccc1Cl)CCN(C(=O)C1CC1)C2`, in assay [1], the IC50 was greater than 100 µM.

In turn, `CC(=O)N1CCc2c(sc(NC(=O)C(C)C)c2C(=O)c2ccccc2C)C1` came in with an inhibition in vivo at 50 mg/kg in assay [2] of 3.9%. Also, the IC50 in assay [1] was 3.9 µM.

Consider `CC(=O)N1CCc2c(sc(NC(=O)CCc3ccccc3)c2C(=O)c2ccccc2Cl)C1`, for which, in assay [1], the IC50 is greater than 100 µM.

As to `CC(=O)N1CCc2c(sc(NC(=O)C3CC3)c2C(=O)c2ccccc2C)C1`, 50 mg/kg produced 58.6% inhibition in vivo in assay [2]. In assay [1], this compound displayed an IC50 of 2.9 µM.

In assay [1], `CC(=O)N1CCc2c(sc(NC(=O)C3CCC3)c2C(=O)c2ccccc2Cl)C1` yielded an IC50 of 2.9 µM.

Regarding `CCc1c(NC(=O)C(C)C)sc2c1CCN(C(C)=O)C2`, the IC50 in assay [1] stood at 23 µM.

As for `CC(=O)N1CCc2c(sc(N(C)C(=O)C(C)C)c2C(=O)c2ccccc2Cl)C1`, in assay [1], the concentration for half-maximal inhibition (IC50) turned out to be 33 µM.

On to `O=C(Nc1sc2c(c1C(=O)c1ccccc1Cl)CCN(C(=O)C1CC1)C2)c1cccnc1`, for which the midpoint of inhibition in assay [1], the IC50, lay at 3.9 µM.

In the case of `CC(=O)N1CCc2c(sc(NC(=O)C(C)C)c2C(=O)c2ccccc2Cl)C1`, testing at 50 mg/kg in assay [2] gave an inhibition in vivo of 2.4%. For the same compound, the IC50 in assay [1] was 2.6 µM.

For the compound `O=C(c1ccccc1Cl)c1c(NC(=O)C2CC2)sc2c1CCN(Cc1ccccc1)C2`, the IC50 in assay [1] amounted to 6.5 µM.

`CC(=O)N1CCc2c(sc(NC(=O)CCl)c2C(=O)c2ccccc2Cl)C1` returned an IC50 in assay [1] greater than 100 µM.

`C[C@@H]1C[C@H]2[C@@H]3CCC4=CC(=O)C=C[C@]4(C)[C@@]3(F)[C@@H](O)C[C@]2(C)[C@@]1(O)C(=O)CO` [DEXAMETHASONE] returned an ED50 in assay [3] of 0.12 mg/kg. The same compound gave an IC50 in assay [1] of 0.02 µM.

In assay [1], `CC(=O)N1CCc2c(sc(N(CC(C)C)CC(C)C)c2C(=O)c2ccccc2Cl)C1` gave an IC50 of 30 µM.

As for `CCN1CCc2c(sc(N(CC)C(=O)C(C)C)c2C(=O)c2ccccc2Cl)C1`, in assay [1], the IC50 stood at 10 µM.

In assay [2], `CC(=O)N1CCc2c(sc(NC(=O)C3CC3)c2C(=O)c2ccccc2)C1` displayed an inhibition in vivo at 50 mg/kg of 34.1%. In assay [1], this compound showed an IC50 of 3 µM.

In assay [1], `CCN(CC)C(=O)Nc1sc2c(c1C(=O)c1c(OC)cccc1OC)CCN(C(C)=O)C2` showed a half-maximal inhibitory concentration (IC50) of 3.8 µM.

Compound `COc1ccc(C(=O)c2c(NC(C)=O)sc3c2CCN(C(C)=O)C3)cc1OC` returned an IC50 in assay [1] of 46 µM.

`CC(=O)N1CCc2c(sc(NC(=O)/C=C/c3ccccc3)c2C(=O)c2ccccc2Cl)C1` showed an IC50 in assay [1] greater than 100 µM.

As to `CCNC(=O)Nc1sc2c(c1C(=O)c1ccccc1Cl)CCN(C(C)=O)C2`, the IC50 in assay [1] was found to be 10 µM.

Turning to `CC(=O)N1CCc2c(sc(NC(=O)C(C)Cl)c2C(=O)c2ccccc2Cl)C1` (configuration not stated), the 50% inhibitory concentration (IC50) in assay [1] turned out to be 12 µM.

On to `CCN(CC)C(=O)N(C)c1sc2c(c1C(=O)c1ccccc1Cl)CCN(C(C)=O)C2`, for which 10 µM corresponded to half-maximal inhibition in assay [1] (IC50).

With `CC(=O)N1CCc2c(sc(NC(=O)C(C)N)c2C(=O)c2ccccc2Cl)C1` (configuration not stated), half-maximal inhibition in assay [1] (IC50) required 8 µM.

Consider `CC(=O)Nc1sc2c(c1C(=O)c1ccccc1Cl)CCN(C(C)=O)C2`, for which half-maximal inhibition in assay [1] (IC50) required 9.5 µM.

`CC(=O)N1CCc2c(sc(NC(=O)c3cccnc3)c2C(=O)c2ccccc2Cl)C1` had an IC50 in assay [1] of 12 µM.

For the compound `CC(=O)c1c(NC(=O)C2CC2)sc2c1CCN(C(C)=O)C2`, testing at 50 mg/kg in assay [2] gave an inhibition in vivo of 31.3%. In assay [1], this compound yielded a 50% inhibitory concentration (IC50) of 28 µM.

Regarding `CCC(=O)Nc1sc2c(c1C(=O)c1ccccc1Cl)CCN(C(C)=O)C2`, inhibition in assay [1] was half-maximal at 15 µM (IC50).

As for `CC(=O)N1CCc2c(sc(NC(=O)c3ccccc3)c2C(=O)c2ccccc2)C1`, inhibition in assay [1] was half-maximal at 48 µM (IC50).

In assay [1], `CC(=O)N1CCc2c(sc(NC(=O)c3ccccc3)c2C(=O)c2ccccc2Cl)C1` came in with an IC50 of 46 µM.

On to `CCCCCCC(=O)Nc1sc2c(c1C(=O)c1ccccc1Cl)CCN(C(C)=O)C2`, for which the IC50 in assay [1] is greater than 100 µM.

Regarding `O=C(Nc1sc2c(c1C(=O)c1ccccc1Cl)CCN(C(=O)C1CC1)C2)c1ccccc1`, in assay [1], the IC50 is greater than 100 µM.

Consider `CC(=O)CCCCn1c(=O)c2c(ncn2C)n(C)c1=O` [PENTOXIFYLLINE], for which 100 mg/kg produced 74.4% inhibition in vivo in assay [4]. In assay [1], this compound registered an IC50 of 40 µM.

`COc1ccc(C(=O)c2c(NC(C)=O)sc3c2CCN(C(C)=O)C3)cc1`: in assay [1], the IC50 stood at 26 µM.

In assay [2], `CC(=O)N1CCc2c(sc(NC(=O)C3CC3)c2C(=O)c2ccccc2Cl)C1` had an inhibition in vivo at 50 mg/kg of 35%. The same compound registered an IC50 in assay [1] of 3 µM.

In assay [1], `O=C(c1ccccc1Cl)c1c(N(CC2CCCCC2)CC2CCCCC2)sc2c1CCN(C(=O)C1CC1)C2` registered an IC50 greater than 100 µM.

What is called IC50 is the concentration that inhibits the measured activity by half. A low value points to greater potency in that assay. One may read the inhibition in vivo as the change of the read-out against control, counted positive when it falls. By ED50 is commonly meant the dose that gives a 50% effect, or the effect in half of the subjects. Low readings indicate an effect at a small dose, high ones a need for a large dose.
